In ChEMBL document CHEMBL3600357 (J Med Chem, 2015):
pIC50, pKi: −log10 of the molar value. Values belong to the compound of their own block, whether it stands above or below them.

Columns and labels:
[1] = Octanol water partition coefficient, logP of the compound; type: physicochemical
Cytochrome P450 3A4 [2] = biological target: T1, Cytochrome P450 3A4 (Homo sapiens, UniProt P08684); experiment: Time dependent inhibition of CYP3A4 in human liver microsomes; type: ADME
[3] = Intrinsic clearance in human liver microsomes; type: ADME; settings: read-out: CLH
SJSA-1 = experiment: Inhibition of cell proliferation of human SJSA1 cells
[4] = biological target: E3 ubiquitin-protein ligase Mdm2 (Mus musculus, UniProt P23804); experiment: Inhibition of mouse MDM2 by TR-FRET assay
E3 ubiquitin-protein ligase Mdm2 (Mus musculus, UniProt P23804), sequence (P23804 whole entry): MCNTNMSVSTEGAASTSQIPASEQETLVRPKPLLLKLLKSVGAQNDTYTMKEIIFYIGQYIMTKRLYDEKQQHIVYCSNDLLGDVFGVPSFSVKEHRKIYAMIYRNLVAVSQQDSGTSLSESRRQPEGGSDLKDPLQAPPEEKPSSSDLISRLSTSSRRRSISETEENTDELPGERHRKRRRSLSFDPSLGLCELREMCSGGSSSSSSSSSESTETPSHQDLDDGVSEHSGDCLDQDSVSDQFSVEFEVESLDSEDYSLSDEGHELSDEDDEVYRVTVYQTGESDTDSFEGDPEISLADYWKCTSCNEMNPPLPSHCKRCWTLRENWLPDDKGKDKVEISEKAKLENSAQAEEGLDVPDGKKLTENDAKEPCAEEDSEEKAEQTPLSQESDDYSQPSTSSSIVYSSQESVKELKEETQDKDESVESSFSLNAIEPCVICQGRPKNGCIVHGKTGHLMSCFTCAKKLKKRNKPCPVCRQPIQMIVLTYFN

[5] = Inhibition of rat MDM2 by TR-FRET assay
[6] = biological target: E3 ubiquitin-protein ligase Mdm2 (Canis lupus familiaris, UniProt P56950); experiment: Inhibition of dog MDM2 by TR-FRET assay
E3 ubiquitin-protein ligase Mdm2 (Canis lupus familiaris, UniProt P56950), sequence (P56950 whole entry): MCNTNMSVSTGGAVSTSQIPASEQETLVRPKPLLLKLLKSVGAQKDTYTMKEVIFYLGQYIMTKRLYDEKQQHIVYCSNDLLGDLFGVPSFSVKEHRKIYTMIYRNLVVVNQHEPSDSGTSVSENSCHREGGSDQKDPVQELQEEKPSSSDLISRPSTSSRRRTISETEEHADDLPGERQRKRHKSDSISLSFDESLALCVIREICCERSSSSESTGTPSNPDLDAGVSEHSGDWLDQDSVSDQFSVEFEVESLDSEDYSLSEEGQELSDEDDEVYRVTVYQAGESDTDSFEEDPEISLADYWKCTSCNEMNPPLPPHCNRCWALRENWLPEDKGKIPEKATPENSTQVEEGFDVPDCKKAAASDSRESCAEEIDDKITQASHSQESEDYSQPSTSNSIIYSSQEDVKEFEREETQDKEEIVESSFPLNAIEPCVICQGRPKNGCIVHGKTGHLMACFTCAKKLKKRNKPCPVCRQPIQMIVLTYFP

[7] = Intrinsic clearance in monkey liver microsomes; type: ADME, Macaca mulatta; settings: rhesus monkey, read-out: CLH
[8] = biological target: Tumour suppressor p53/oncoprotein Mdm2 (Homo sapiens, UniProt Q00987); experiment: Inhibition of MDM2/p53 interaction (unknown origin) using biotinylated MDM2 and Cy5-p53 (18 to 26 amino acids) by TR-FRET assay; type: protein assay
Tumour suppressor p53/oncoprotein Mdm2, sequence (P04637 whole entry, the tested form may be a part): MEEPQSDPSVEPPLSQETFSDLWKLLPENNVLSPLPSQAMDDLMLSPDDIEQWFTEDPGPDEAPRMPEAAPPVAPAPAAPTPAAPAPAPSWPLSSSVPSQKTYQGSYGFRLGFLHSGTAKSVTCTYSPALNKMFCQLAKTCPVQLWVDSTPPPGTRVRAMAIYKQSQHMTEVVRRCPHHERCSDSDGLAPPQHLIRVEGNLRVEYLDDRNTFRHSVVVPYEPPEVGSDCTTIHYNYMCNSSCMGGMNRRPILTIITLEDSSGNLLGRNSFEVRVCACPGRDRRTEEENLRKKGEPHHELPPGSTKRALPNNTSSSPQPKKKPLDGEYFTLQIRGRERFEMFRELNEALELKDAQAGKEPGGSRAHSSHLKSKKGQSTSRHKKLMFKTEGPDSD
Tumour suppressor p53/oncoprotein Mdm2, sequence (Q00987 whole entry, the tested form may be a part): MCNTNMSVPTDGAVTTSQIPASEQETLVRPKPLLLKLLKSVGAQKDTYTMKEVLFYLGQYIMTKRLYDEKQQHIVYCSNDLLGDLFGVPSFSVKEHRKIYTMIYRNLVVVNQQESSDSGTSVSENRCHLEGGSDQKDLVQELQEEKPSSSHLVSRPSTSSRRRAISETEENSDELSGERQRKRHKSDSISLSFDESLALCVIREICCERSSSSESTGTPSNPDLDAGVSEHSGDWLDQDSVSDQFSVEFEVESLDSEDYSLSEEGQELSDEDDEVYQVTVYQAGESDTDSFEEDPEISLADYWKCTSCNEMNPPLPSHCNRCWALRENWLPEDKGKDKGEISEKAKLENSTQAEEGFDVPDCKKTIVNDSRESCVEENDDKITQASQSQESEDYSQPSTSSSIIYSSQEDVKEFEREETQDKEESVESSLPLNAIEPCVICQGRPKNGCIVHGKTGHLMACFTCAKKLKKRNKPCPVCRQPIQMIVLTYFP

[9] = biological target: Voltage-gated inwardly rectifying potassium channel KCNH2 (Homo sapiens, UniProt Q12809); experiment: Inhibition of human ERG by radioligand binding assay
Voltage-gated inwardly rectifying potassium channel KCNH2, sequence (Q12809 whole entry): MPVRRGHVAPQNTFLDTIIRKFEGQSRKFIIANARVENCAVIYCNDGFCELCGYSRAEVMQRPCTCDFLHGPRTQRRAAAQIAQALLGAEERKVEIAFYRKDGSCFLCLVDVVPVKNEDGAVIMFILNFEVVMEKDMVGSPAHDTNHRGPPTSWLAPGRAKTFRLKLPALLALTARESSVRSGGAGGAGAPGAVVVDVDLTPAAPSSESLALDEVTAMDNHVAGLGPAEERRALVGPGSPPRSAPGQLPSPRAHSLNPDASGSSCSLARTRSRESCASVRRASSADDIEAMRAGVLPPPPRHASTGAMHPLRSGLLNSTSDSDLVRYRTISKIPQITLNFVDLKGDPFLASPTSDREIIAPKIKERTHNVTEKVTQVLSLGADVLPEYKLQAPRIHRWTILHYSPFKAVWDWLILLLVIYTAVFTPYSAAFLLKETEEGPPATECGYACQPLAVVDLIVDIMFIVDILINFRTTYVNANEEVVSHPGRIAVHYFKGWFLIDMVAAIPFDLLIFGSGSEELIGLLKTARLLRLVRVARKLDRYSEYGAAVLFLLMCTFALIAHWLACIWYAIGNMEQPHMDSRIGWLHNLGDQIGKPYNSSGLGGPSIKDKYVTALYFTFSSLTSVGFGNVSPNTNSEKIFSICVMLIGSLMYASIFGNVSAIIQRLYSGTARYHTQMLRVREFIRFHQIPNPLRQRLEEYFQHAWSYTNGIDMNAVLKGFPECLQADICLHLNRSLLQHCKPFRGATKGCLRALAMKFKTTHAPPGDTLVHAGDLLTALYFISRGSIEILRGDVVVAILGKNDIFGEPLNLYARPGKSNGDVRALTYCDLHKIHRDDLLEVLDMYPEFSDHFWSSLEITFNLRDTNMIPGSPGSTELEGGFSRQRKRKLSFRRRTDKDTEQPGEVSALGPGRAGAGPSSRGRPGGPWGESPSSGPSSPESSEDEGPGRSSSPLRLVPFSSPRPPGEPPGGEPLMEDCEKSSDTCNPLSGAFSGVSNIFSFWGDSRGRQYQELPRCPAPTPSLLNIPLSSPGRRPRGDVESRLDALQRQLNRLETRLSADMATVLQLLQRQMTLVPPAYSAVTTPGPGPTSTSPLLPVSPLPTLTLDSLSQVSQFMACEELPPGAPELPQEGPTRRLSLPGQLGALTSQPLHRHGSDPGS

[10] = Protein binding in Sprague-Dawley rat plasma by equilibrium dialysis method; type: ADME, cell-free; settings: read-out: PPB
Outline: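 Rat plasma protein binding by rapid equilibrium dialysis (RED) in 100% plasma.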

[11] = Cmax in Sprague-Dawley rat at 3 mg/kg, po; type: ADME, organism-based; parameters: dose 3 mg/kg, route oral; settings: in vivo
Outline: (§1)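 Sprague-Dawley rats. IV dose given as a solution in NMP:PEG200 (10:90); 3 mg/kg PO given as a suspension in CMC:water:Tween (0.5:99:0.5). AUC and Cmax dose-normalized to 1 mg/kg. Mean ± SD from four rats.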

Rattus norvegicus [12] = experiment: Oral bioavailability in Sprague-Dawley rat at 3 mg/kg; type: ADME, organism-based; settings: in vivo; outline: as §1
Rattus norvegicus [13] = experiment: AUC in Sprague-Dawley rat at 3 mg/kg, po; type: ADME, organism-based; settings: in vivo; outline: as §1
[14] = Terminal half life in Sprague-Dawley rat at 1 mg/kg, iv; type: ADME, organism-based; settings: Sprague-Dawley, in vivo, read-out: beta t1/2 (converted); outline: as §1
Rattus norvegicus [15] = experiment: AUC in Sprague-Dawley rat at 1 mg/kg, iv; type: ADME, organism-based; settings: in vivo; outline: as §1
[16] = Volume of distribution at steady state in Sprague-Dawley rat at 1 mg/kg, iv; type: ADME, organism-based; settings: Sprague-Dawley, in vivo, read-out: Vdss
[17] = Permeability in human Caco2 cells assessed as drug recovery during apical to basolateral transport; type: ADME, cell-based; settings: Caco-2, read-out: Drug recovery
Cytochrome P450 3A4 [18] = biological target: T1, Cytochrome P450 3A4; experiment: Time dependent inhibition of CYP3A4 (unknown origin); type: ADME
[19] = Tmax in Sprague-Dawley rat at 3 mg/kg, po; type: ADME, organism-based; settings: in vivo
[20] = Half life in rat liver microsomes; type: ADME
[21] = Permeability from apical to basolateral side in human Caco2 cells; type: ADME, cell-based; settings: Caco-2
[22] = Permeability from basolateral to apical side in human Caco2 cells; type: ADME, cell-based; settings: Caco-2
[23] = Intrinsic clearance in rat liver microsomes; type: ADME; settings: read-out: CLH
[24] = Clearance in Sprague-Dawley rat at 1 mg/kg, iv; type: ADME, organism-based; settings: in vivo; outline: as §1
[25] = Equilibrium solubility in pH 6.8 buffer solution; type: physicochemical
Outline: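 High-throughput equilibrium solubility assay at pH 6.8.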

T1 sequence (P08684 whole entry): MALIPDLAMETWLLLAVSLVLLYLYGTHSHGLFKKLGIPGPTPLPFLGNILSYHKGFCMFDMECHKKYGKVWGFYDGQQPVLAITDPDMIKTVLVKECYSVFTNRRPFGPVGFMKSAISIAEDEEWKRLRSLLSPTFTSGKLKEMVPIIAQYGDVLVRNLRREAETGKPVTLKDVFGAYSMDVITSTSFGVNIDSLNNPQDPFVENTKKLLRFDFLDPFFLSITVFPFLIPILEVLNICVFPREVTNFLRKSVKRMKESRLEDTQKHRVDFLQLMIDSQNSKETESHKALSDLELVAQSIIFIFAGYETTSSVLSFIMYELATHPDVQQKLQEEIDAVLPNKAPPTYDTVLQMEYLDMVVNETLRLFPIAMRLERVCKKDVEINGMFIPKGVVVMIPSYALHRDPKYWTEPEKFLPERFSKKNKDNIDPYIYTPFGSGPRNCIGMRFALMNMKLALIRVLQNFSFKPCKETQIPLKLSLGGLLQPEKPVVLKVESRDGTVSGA

SMILES: COc1cc2c(cc1OC(C)C)[C@H](c1ccc(Cl)cc1)N(c1ccc(N(C)C[C@H]3CC[C@H](N(C)C)CC3)cc1)C(=O)C2
logP [1]: > 4.2
pIC50 (Cytochrome P450 3A4 [2]): 5.03
microsomal CLint [3]: 4.6 µL/min/mg
GI50 (SJSA-1): 0.71 µM

pKi [4]: 7.70
pKi [5]: 7.90
pKi [6]: 7.98
SMILES: COc1ccc(C2=N[C@@H](c3ccc(Cl)cc3)[C@@H](c3ccc(Cl)cc3)N2C(=O)N2CCNC(=O)C2)c(OC(C)C)c1 [NUTLIN-3]

logP [1]: 4.6
microsomal CLint [7]: 420 µL/min/mg
pIC50 (Cytochrome P450 3A4 [2]): < 4.70
microsomal CLint [3]: 220 µL/min/mg
SMILES: COc1cc2c(cc1OC(C)C)[C@H](c1ccc(Cl)cc1)N(c1cnc(N(C)C[C@H]3CC[C@H](N4CCN(C)C(=O)C4)CC3)cn1)C(=O)C2

logP [1]: 4.4
pIC50 [8]: 7.94
microsomal CLint [7]: 224 µL/min/mg
pIC50 (Cytochrome P450 3A4 [2]): 4.88
microsomal CLint [3]: 157 µL/min/mg
SMILES: COc1cc2c(cc1OC(C)C)[C@H](c1ccc(Cl)cc1)N(c1ccc(N(C)C[C@H]3CC[C@H](N4CC(=O)N(C)C4)CC3)nc1)C(=O)C2

SMILES: CCC(=O)N[C@H]1CC[C@H](CN(C)c2ccc(N3C(=O)Cc4cc(OC)c(O[C@H](C)CC)cc4[C@@H]3c3ccc(Cl)cc3)cc2)CC1
pIC50 [9]: < 4.52
pIC50 [8]: 7.70
GI50 (SJSA-1): 4.96 µM

logP [1]: > 6.3
pIC50 [8]: 8.80
pIC50 (Cytochrome P450 3A4 [2]): 5.30
microsomal CLint [3]: 78.3 µL/min/mg
SMILES: COc1cc2c(cc1OC(C)C)[C@H](c1ccc(Cl)cc1)N(c1ccc(N(C)C[C@H]3CC[C@H](N(C)C)CC3)nc1)C(=O)C2

SMILES: CC[C@@H](C)Oc1cc2c(cc1OC)CC(=O)N(c1ccc(N(C)Cc3ccncc3)cc1)[C@H]2c1ccc(Cl)cc1
GI50 (SJSA-1): 1.21 µM

SMILES: COc1cc2c(cc1OC(C)C)[C@H](c1ccc(Cl)cc1)N(c1ccc(N(C)C[C@H]3CC[C@H](N4CCNC(=O)C4)CC3)cc1)C(=O)C2
logP [1]: 5.3
pIC50 [9]: 4.80
fraction unbound [10]: < 0.01
Cmax [11]: 74.6 nM
microsomal CLint [7]: 79.7 µL/min/mg
F (Rattus norvegicus [12]): 49%
pIC50 (Cytochrome P450 3A4 [2]): 4.95
AUC (Rattus norvegicus [13]): 1.018 µM·h
half-life [14]: 9.3 h
microsomal CLint [3]: 3.4 µL/min/mg
AUC (Rattus norvegicus [15]): 2.154 µM·h
GI50 (SJSA-1): 0.35 µM
Vd [16]: 8 L/kg

SMILES: CC[C@@H](C)Oc1cc2c(cc1OC)CC(=O)N(c1ccc(N(C)C[C@H]3CC[C@H](N(C)C)CC3)cc1)C2c1ccc(Cl)cc1 (stereo not given in full)
GI50 (SJSA-1): 1.13 µM

logP [1]: 4.8
microsomal CLint [7]: 279 µL/min/mg
pIC50 (Cytochrome P450 3A4 [2]): < 4.70
microsomal CLint [3]: 151 µL/min/mg
SMILES: COc1cc2c(cc1OC(C)C)[C@H](c1ccc(Cl)cc1)N(c1ccc(N(C)C[C@H]3CC[C@H](N4CCN(C)C(=O)C4)CC3)nc1)C(=O)C2

SMILES: CC[C@@H](C)Oc1cc2c(cc1OC)CC(=O)N(c1ccc(N(C)C[C@H]3CC[C@H](N(C)C)CC3)cc1)[C@H]2c1ccc(Cl)cc1
recovery [17]: < 30%
K (Cytochrome P450 3A4 [18]): 0.042 min⁻¹
pIC50 [9]: 5.89
fraction unbound [10]: < 0.01
Cmax [11]: 17.6 nM
Tmax [19]: 7 h
half-life [20]: 4.1 h
Papp A→B [21]: 0.08 ×10⁻⁶ cm/s
F (Rattus norvegicus [12]): 18%
Papp B→A [22]: 0.12 ×10⁻⁶ cm/s
AUC (Rattus norvegicus [13]): 0.297 µM·h
half-life [14]: 19.1 h
microsomal CLint [23]: 5.6 µL/min/mg
AUC (Rattus norvegicus [15]): 1.574 µM·h
clearance [24]: 15 mL/min/kg
GI50 (SJSA-1): 0.94 µM
Vd [16]: 23.9 L/kg
solubility thermodynamic [25]: > 1000 µM

SMILES: CC[C@@H](C)Oc1cc2c(cc1OC)CC(=O)N(c1ccc(N(C)Cc3ccncc3)cc1)C2c1ccc(Cl)cc1 (stereo not given in full)
GI50 (SJSA-1): 3.86 µM

logP [1]: 4.6
microsomal CLint [7]: 355 µL/min/mg
pIC50 (Cytochrome P450 3A4 [2]): < 4.70
microsomal CLint [3]: 156 µL/min/mg
SMILES: COc1cc2c(cc1OC(C)C)[C@H](c1ccc(Cl)cc1)N(c1ccc(N(C)C[C@H]3CC[C@H](N4CCN(C)C(=O)C4)CC3)cn1)C(=O)C2

SMILES: COc1cc2c(cc1OC(C)C)[C@H](c1ccc(Cl)cc1)N(c1ccc(N(C)C[C@H]3CC[C@H](N4CNC(=O)C4)CC3)cc1)C(=O)C2
pIC50 [8]: 8.77
GI50 (SJSA-1): 0.6 µM

SMILES: CC[C@@H](C)Oc1cc2c(cc1OC)CC(=O)N(c1ccc(N(C)CC3CCNCC3)cc1)C2c1ccc(Cl)cc1 (stereo not given in full)
GI50 (SJSA-1): 1.09 µM

SMILES: CC[C@@H](C)Oc1cc2c(cc1OC)CC(=O)N(c1ccc(N(C)Cc3ccncc3)cc1)[C@@H]2c1ccc(Cl)cc1
GI50 (SJSA-1): 29.6 µM

SMILES: CC[C@@H](C)Oc1cc2c(cc1OC)CC(=O)N(c1ccc(N(C)C[C@H]3CC[C@H](N)CC3)cc1)C2c1ccc(Cl)cc1 (stereo not given in full)
GI50 (SJSA-1): 2.85 µM
